Test: in vivo
Format: in vivo, A/J mice
Details: male, A/J, mouse, whole blood, po, 0.5 g/kg

Row | Cmax [nM] | Tmax [h] | SMILES
1 | 263 ± 87.3 | 7.25 ± 5.5 | CC1(C)[C@@H](O)CC[C@]2(C)[C@H]3C(=O)C=C4[C@@H]5C[C@@](C)(C(=O)O)CC[C@]5(C)CC[C@@]4(C)[C@]3(C)CC[C@@H]12 [GA, glycyrrhetinic acid]
2 |  | 0.17 ± 0.09 | COc1c(O)cc(O)c2c(=O)cc(-c3ccccc3)oc12 [Wogonin, wogonin]

Same assay, conditions: male, A/J, mouse, whole blood, po, 500 mg/kg

Row | AUC(0-inf) [µM·h] | AUC(0-t) [µM·h] | Cmax [nM] | half-life [h] | Tmax [h] | SMILES
3 | 3.3 ± 1.18 | 3.3 ± 1.18 | 263 ± 87.3 | 4.77 ± 1.93 |  | CC1(C)[C@@H](O)CC[C@]2(C)[C@H]3C(=O)C=C4[C@@H]5C[C@@](C)(C(=O)O)CC[C@]5(C)CC[C@@]4(C)[C@]3(C)CC[C@@H]12 [GA, glycyrrhetinic acid]
4 | 0.116 ± 0.0822 | 0.11 ± 0.0878 | 18.8 ± 6.27 | 6.16 ± 4.85 | 0.167 | COc1c(O)cc(O)c2c(=O)cc(-c3ccccc3)oc12 [Wogonin, wogonin]

Test: not given
Format: physicochemical, mice
Details: stability in mice plasma/blood QC sample, spiked concentration 0.049
In short: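 Blank mouse blood spiked with analytes and vitamin C, then extracted with methanol containing daidzein internal standard (0.5 μM) by 1 min vortex. Spun at 20,000 × g for 15 min and dried under air. Three replicates per QC level were held unextracted at 25°C for 6 h, at −80°C for 30 days, or extracted in the 4°C autosampler for 24 h. Analysed by UPLC-MS/MS (C18, formic acid/acetonitrile, positive MRM); accuracy as RE.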

Row | Accuracy (RE, %) 25°C for 6 h [%] | SMILES
5 | 13.2 | C[C@@H]1O[C@@H](OC[C@H]2O[C@@H](Oc3c(-c4ccc(O)c(O)c4)oc4cc(O)cc(O)c4c3=O)[C@H](O)[C@@H](O)[C@@H]2O)[C@H](O)[C@H](O)[C@H]1O [rutin]

Same assay, conditions: stability in mice plasma/blood QC sample, spiked concentration 3.9

Row | Accuracy (RE, %) 25°C for 6 h [%] | SMILES
6 | 2.1 | CC1(C)[C@@H](O)CC[C@]2(C)[C@H]3C(=O)C=C4[C@@H]5C[C@@](C)(C(=O)O)CC[C@]5(C)CC[C@@]4(C)[C@]3(C)CC[C@@H]12 [GA, glycyrrhetinic acid]
7 | 11.4 | COc1c(O)cc(O)c2c(=O)cc(-c3ccccc3)oc12 [Wogonin, wogonin]
8 | 7.5 | COc1cc(CCC(C)=O)ccc1O [zingerone]
9 | −4.8 | O=c1c(O)c(-c2ccc(O)c(O)c2)oc2cc(O)cc(O)c12 [quercetin, quecertin]
10 | 8.0 | COc1ccc(-c2coc3cc(O)ccc3c2=O)cc1 [Formononetin, formononetin]
11 | 2.8 | CCCCC[C@H](O)CC(=O)CCc1ccc(O)c(OC)c1 [(6)-Gingerol, 6-gingernol]

Same assay, conditions: stability in mice plasma/blood QC sample, spiked concentration 6.25

Row | Accuracy (RE, %) 25°C for 6 h [%] | SMILES
12 | 3.1 | C[C@@H]1O[C@@H](OC[C@H]2O[C@@H](Oc3c(-c4ccc(O)c(O)c4)oc4cc(O)cc(O)c4c3=O)[C@H](O)[C@@H](O)[C@@H]2O)[C@H](O)[C@H](O)[C@H]1O [rutin]

Same assay, conditions: stability in mice plasma/blood QC sample, spiked concentration 50

Row | Accuracy (RE, %) 25°C for 6 h [%] | SMILES
13 | 6.3 | C[C@@H]1O[C@@H](OC[C@H]2O[C@@H](Oc3c(-c4ccc(O)c(O)c4)oc4cc(O)cc(O)c4c3=O)[C@H](O)[C@@H](O)[C@@H]2O)[C@H](O)[C@H](O)[C@H]1O [rutin]

Same assay, conditions: stability in mice plasma/blood QC sample, spiked concentration 62.5

Row | Accuracy (RE, %) 25°C for 6 h [%] | SMILES
14 | 1.6 | CC1(C)[C@@H](O)CC[C@]2(C)[C@H]3C(=O)C=C4[C@@H]5C[C@@](C)(C(=O)O)CC[C@]5(C)CC[C@@]4(C)[C@]3(C)CC[C@@H]12 [GA, glycyrrhetinic acid]
15 | 9.5 | COc1c(O)cc(O)c2c(=O)cc(-c3ccccc3)oc12 [Wogonin, wogonin]
16 | −8.6 | COc1cc(CCC(C)=O)ccc1O [zingerone]
17 | −12.9 | O=c1c(O)c(-c2ccc(O)c(O)c2)oc2cc(O)cc(O)c12 [quercetin, quecertin]
18 | 11.8 | COc1ccc(-c2coc3cc(O)ccc3c2=O)cc1 [Formononetin, formononetin]
19 | −2.3 | CCCCC[C@H](O)CC(=O)CCc1ccc(O)c(OC)c1 [(6)-Gingerol, 6-gingernol]

Same assay, conditions: stability in mice plasma/blood QC sample, spiked concentration 500

Row | Accuracy (RE, %) 25°C for 6 h [%] | SMILES
20 | 8.1 | CC1(C)[C@@H](O)CC[C@]2(C)[C@H]3C(=O)C=C4[C@@H]5C[C@@](C)(C(=O)O)CC[C@]5(C)CC[C@@]4(C)[C@]3(C)CC[C@@H]12 [GA, glycyrrhetinic acid]
21 | 3.1 | COc1c(O)cc(O)c2c(=O)cc(-c3ccccc3)oc12 [Wogonin, wogonin]
22 | −14.6 | COc1cc(CCC(C)=O)ccc1O [zingerone]
23 | 10.1 | O=c1c(O)c(-c2ccc(O)c(O)c2)oc2cc(O)cc(O)c12 [quercetin, quecertin]
24 | −10.9 | COc1ccc(-c2coc3cc(O)ccc3c2=O)cc1 [Formononetin, formononetin]
25 | −1.0 | CCCCC[C@H](O)CC(=O)CCc1ccc(O)c(OC)c1 [(6)-Gingerol, 6-gingernol]

Same assay, conditions: stability in mice plasma/blood QC sample, −80°C, spiked concentration 0.049

Row | Accuracy (RE, %) Frozen for 30 days [%] | SMILES
26 | 8.3 | C[C@@H]1O[C@@H](OC[C@H]2O[C@@H](Oc3c(-c4ccc(O)c(O)c4)oc4cc(O)cc(O)c4c3=O)[C@H](O)[C@@H](O)[C@@H]2O)[C@H](O)[C@H](O)[C@H]1O [rutin]

Same assay, conditions: stability in mice plasma/blood QC sample, −80°C, spiked concentration 3.9

Row | Accuracy (RE, %) Frozen for 30 days [%] | SMILES
27 | 6.9 | CC1(C)[C@@H](O)CC[C@]2(C)[C@H]3C(=O)C=C4[C@@H]5C[C@@](C)(C(=O)O)CC[C@]5(C)CC[C@@]4(C)[C@]3(C)CC[C@@H]12 [GA, glycyrrhetinic acid]
28 | 8.4 | COc1c(O)cc(O)c2c(=O)cc(-c3ccccc3)oc12 [Wogonin, wogonin]
29 | −5.9 | COc1cc(CCC(C)=O)ccc1O [zingerone]
30 | −2.6 | O=c1c(O)c(-c2ccc(O)c(O)c2)oc2cc(O)cc(O)c12 [quercetin, quecertin]
31 | 13.5 | COc1ccc(-c2coc3cc(O)ccc3c2=O)cc1 [Formononetin, formononetin]
32 | 4.4 | CCCCC[C@H](O)CC(=O)CCc1ccc(O)c(OC)c1 [(6)-Gingerol, 6-gingernol]

Same assay, conditions: stability in mice plasma/blood QC sample, −80°C, spiked concentration 6.25

Row | Accuracy (RE, %) Frozen for 30 days [%] | SMILES
33 | 8.5 | C[C@@H]1O[C@@H](OC[C@H]2O[C@@H](Oc3c(-c4ccc(O)c(O)c4)oc4cc(O)cc(O)c4c3=O)[C@H](O)[C@@H](O)[C@@H]2O)[C@H](O)[C@H](O)[C@H]1O [rutin]

Same assay, conditions: stability in mice plasma/blood QC sample, −80°C, spiked concentration 50

Row | Accuracy (RE, %) Frozen for 30 days [%] | SMILES
34 | 7.9 | C[C@@H]1O[C@@H](OC[C@H]2O[C@@H](Oc3c(-c4ccc(O)c(O)c4)oc4cc(O)cc(O)c4c3=O)[C@H](O)[C@@H](O)[C@@H]2O)[C@H](O)[C@H](O)[C@H]1O [rutin]

Same assay, conditions: stability in mice plasma/blood QC sample, −80°C, spiked concentration 62.5

Row | Accuracy (RE, %) Frozen for 30 days [%] | SMILES
35 | 14.0 | CC1(C)[C@@H](O)CC[C@]2(C)[C@H]3C(=O)C=C4[C@@H]5C[C@@](C)(C(=O)O)CC[C@]5(C)CC[C@@]4(C)[C@]3(C)CC[C@@H]12 [GA, glycyrrhetinic acid]
36 | 15 | COc1c(O)cc(O)c2c(=O)cc(-c3ccccc3)oc12 [Wogonin, wogonin]
37 | −0.9 | COc1cc(CCC(C)=O)ccc1O [zingerone]
38 | 4.8 | O=c1c(O)c(-c2ccc(O)c(O)c2)oc2cc(O)cc(O)c12 [quercetin, quecertin]
39 | 13 | COc1ccc(-c2coc3cc(O)ccc3c2=O)cc1 [Formononetin, formononetin]
40 | −12.1 | CCCCC[C@H](O)CC(=O)CCc1ccc(O)c(OC)c1 [(6)-Gingerol, 6-gingernol]

Same assay, conditions: stability in mice plasma/blood QC sample, −80°C, spiked concentration 500

Row | Accuracy (RE, %) Frozen for 30 days [%] | SMILES
41 | 13.5 | CC1(C)[C@@H](O)CC[C@]2(C)[C@H]3C(=O)C=C4[C@@H]5C[C@@](C)(C(=O)O)CC[C@]5(C)CC[C@@]4(C)[C@]3(C)CC[C@@H]12 [GA, glycyrrhetinic acid]
42 | 10.3 | COc1c(O)cc(O)c2c(=O)cc(-c3ccccc3)oc12 [Wogonin, wogonin]
43 | 12.7 | COc1cc(CCC(C)=O)ccc1O [zingerone]
44 | 14.7 | O=c1c(O)c(-c2ccc(O)c(O)c2)oc2cc(O)cc(O)c12 [quercetin, quecertin]
45 | 4.9 | COc1ccc(-c2coc3cc(O)ccc3c2=O)cc1 [Formononetin, formononetin]
46 | 1.2 | CCCCC[C@H](O)CC(=O)CCc1ccc(O)c(OC)c1 [(6)-Gingerol, 6-gingernol]

Same assay, conditions: stability, extracted QC sample in auto-sampler, spiked concentration 0.049

Row | Accuracy (RE, %) 4°C for 24 h [%] | SMILES
47 | 9.3 | C[C@@H]1O[C@@H](OC[C@H]2O[C@@H](Oc3c(-c4ccc(O)c(O)c4)oc4cc(O)cc(O)c4c3=O)[C@H](O)[C@@H](O)[C@@H]2O)[C@H](O)[C@H](O)[C@H]1O [rutin]

Same assay, conditions: stability, extracted QC sample in auto-sampler, spiked concentration 3.9

Row | Accuracy (RE, %) 4°C for 24 h [%] | SMILES
48 | 5.4 | CC1(C)[C@@H](O)CC[C@]2(C)[C@H]3C(=O)C=C4[C@@H]5C[C@@](C)(C(=O)O)CC[C@]5(C)CC[C@@]4(C)[C@]3(C)CC[C@@H]12 [GA, glycyrrhetinic acid]
49 | 9.2 | COc1c(O)cc(O)c2c(=O)cc(-c3ccccc3)oc12 [Wogonin, wogonin]
50 | 4.6 | COc1cc(CCC(C)=O)ccc1O [zingerone]
51 | −1.3 | O=c1c(O)c(-c2ccc(O)c(O)c2)oc2cc(O)cc(O)c12 [quercetin, quecertin]
52 | −8.9 | COc1ccc(-c2coc3cc(O)ccc3c2=O)cc1 [Formononetin, formononetin]
53 | 2.6 | CCCCC[C@H](O)CC(=O)CCc1ccc(O)c(OC)c1 [(6)-Gingerol, 6-gingernol]

Same assay, conditions: stability, extracted QC sample in auto-sampler, spiked concentration 6.25

Row | Accuracy (RE, %) 4°C for 24 h [%] | SMILES
54 | 12.7 | C[C@@H]1O[C@@H](OC[C@H]2O[C@@H](Oc3c(-c4ccc(O)c(O)c4)oc4cc(O)cc(O)c4c3=O)[C@H](O)[C@@H](O)[C@@H]2O)[C@H](O)[C@H](O)[C@H]1O [rutin]

Same assay, conditions: stability, extracted QC sample in auto-sampler, spiked concentration 50

Row | Accuracy (RE, %) 4°C for 24 h [%] | SMILES
55 | 12.1 | C[C@@H]1O[C@@H](OC[C@H]2O[C@@H](Oc3c(-c4ccc(O)c(O)c4)oc4cc(O)cc(O)c4c3=O)[C@H](O)[C@@H](O)[C@@H]2O)[C@H](O)[C@H](O)[C@H]1O [rutin]

Same assay, conditions: stability, extracted QC sample in auto-sampler, spiked concentration 62.5

Row | Accuracy (RE, %) 4°C for 24 h [%] | SMILES
56 | 12 | CC1(C)[C@@H](O)CC[C@]2(C)[C@H]3C(=O)C=C4[C@@H]5C[C@@](C)(C(=O)O)CC[C@]5(C)CC[C@@]4(C)[C@]3(C)CC[C@@H]12 [GA, glycyrrhetinic acid]
57 | 14.8 | COc1c(O)cc(O)c2c(=O)cc(-c3ccccc3)oc12 [Wogonin, wogonin]
58 | −1 | COc1cc(CCC(C)=O)ccc1O [zingerone]
59 | 5.12 | O=c1c(O)c(-c2ccc(O)c(O)c2)oc2cc(O)cc(O)c12 [quercetin, quecertin]
60 | 13.6 | COc1ccc(-c2coc3cc(O)ccc3c2=O)cc1 [Formononetin, formononetin]
61 | −8.4 | CCCCC[C@H](O)CC(=O)CCc1ccc(O)c(OC)c1 [(6)-Gingerol, 6-gingernol]

Same assay, conditions: stability, extracted QC sample in auto-sampler, spiked concentration 500

Row | Accuracy (RE, %) 4°C for 24 h [%] | SMILES
62 | 14.6 | CC1(C)[C@@H](O)CC[C@]2(C)[C@H]3C(=O)C=C4[C@@H]5C[C@@](C)(C(=O)O)CC[C@]5(C)CC[C@@]4(C)[C@]3(C)CC[C@@H]12 [GA, glycyrrhetinic acid]
63 | 13.5 | COc1c(O)cc(O)c2c(=O)cc(-c3ccccc3)oc12 [Wogonin, wogonin]
64 | 11.4 | COc1cc(CCC(C)=O)ccc1O [zingerone]
65 | 14.72 | O=c1c(O)c(-c2ccc(O)c(O)c2)oc2cc(O)cc(O)c12 [quercetin, quecertin]
66 | 5 | COc1ccc(-c2coc3cc(O)ccc3c2=O)cc1 [Formononetin, formononetin]
67 | 2 | CCCCC[C@H](O)CC(=O)CCc1ccc(O)c(OC)c1 [(6)-Gingerol, 6-gingernol]
